In ChEMBL document CHEMBL1136963, “Sesterterpenes as tubulin tyrosine ligase inhibitors. First insight of structure-activity relationships and discovery of new lead” (J Med Chem, 2009):
The source made the active and inactive calls. The calls are words filed in the database; no cut-off is given here.

How the values were obtained:
[1] = test system: MCF7; assay: Cytotoxicity against human MCF7 cells up to >100 uM after 24 to 48 hrs by MTT assay; type: functional, cell-based
[2] = target: T1, Tubulin--tyrosine ligase (Homo sapiens, UniProt Q8NG68); assay: Binding affinity to TTL by surface plasmon resonance
T1 sequence (Q8NG68 whole entry): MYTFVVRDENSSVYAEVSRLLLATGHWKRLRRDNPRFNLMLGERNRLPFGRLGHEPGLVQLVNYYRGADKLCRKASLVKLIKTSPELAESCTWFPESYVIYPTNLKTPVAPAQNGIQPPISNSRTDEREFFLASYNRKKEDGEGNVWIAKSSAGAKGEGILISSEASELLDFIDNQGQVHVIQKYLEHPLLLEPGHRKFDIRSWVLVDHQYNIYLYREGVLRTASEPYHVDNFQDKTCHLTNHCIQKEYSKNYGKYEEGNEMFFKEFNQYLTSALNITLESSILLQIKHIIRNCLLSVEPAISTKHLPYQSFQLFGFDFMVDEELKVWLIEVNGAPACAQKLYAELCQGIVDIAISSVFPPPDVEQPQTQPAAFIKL
Outline: (§1)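 Biacore SPR. TTL and BSA each amine-coupled (100 µg/mL in 10 mM sodium acetate, pH 5.0) to 8-12 kRU, with an unmodified reference surface. Running buffer 10 mM NaH2PO4, 150 mM NaCl, 0.5% DMSO, pH 7.4. Five-point 2-fold series, typically 0.05-10 µM, in triplicate. 25 °C, 50 µL/min, 60 s association, 200 s dissociation. Double-referenced. KD fitted from at least 10 curves.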

[3] = test system: J774.A1; assay: Cytotoxicity against mouse J774A1 cells up to >100 uM after 24 to 48 hrs by MTT assay; type: functional, cell-based
[4] = test system: HEK293; assay: Cytotoxicity against HEK293 cells up to >100 uM after 24 to 48 hrs by MTT assay; type: functional, cell-based; conditions: Homo sapiens
[5] = target: Albumin (Bos taurus, UniProt P02769); assay: Binding affinity to bovine serum albumin by surface plasmon resonance; type: ADME; conditions: cattle, isolated protein; outline: as §1
[6] = target: T2, Tubulin--tyrosine ligase (Homo sapiens) (UniProt Q8NG68); assay: Inhibition of TTL in human MCF7 cells assessed as increase in delta2-tubulin level at 100 uM after 24 to 48 hrs by Western blot; type: cell-based
T2 sequence (whole entry): T1 sequence (Q8NG68 whole entry)
Outline: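 MCF-7 cells were grown in DMEM with 10% FBS at 37 °C, 5% CO2, seeded at 4 × 10^5 per well, and treated 24 h later with or without 100 µM compound for 24 and 48 h. NP-40 lysates (20 µg protein, Bradford) were run on 10% SDS-PAGE and blotted. Membranes were probed overnight at 4 °C with rabbit polyclonal anti-Δ2-α-tubulin.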

Sequence of Albumin (P02769 whole entry): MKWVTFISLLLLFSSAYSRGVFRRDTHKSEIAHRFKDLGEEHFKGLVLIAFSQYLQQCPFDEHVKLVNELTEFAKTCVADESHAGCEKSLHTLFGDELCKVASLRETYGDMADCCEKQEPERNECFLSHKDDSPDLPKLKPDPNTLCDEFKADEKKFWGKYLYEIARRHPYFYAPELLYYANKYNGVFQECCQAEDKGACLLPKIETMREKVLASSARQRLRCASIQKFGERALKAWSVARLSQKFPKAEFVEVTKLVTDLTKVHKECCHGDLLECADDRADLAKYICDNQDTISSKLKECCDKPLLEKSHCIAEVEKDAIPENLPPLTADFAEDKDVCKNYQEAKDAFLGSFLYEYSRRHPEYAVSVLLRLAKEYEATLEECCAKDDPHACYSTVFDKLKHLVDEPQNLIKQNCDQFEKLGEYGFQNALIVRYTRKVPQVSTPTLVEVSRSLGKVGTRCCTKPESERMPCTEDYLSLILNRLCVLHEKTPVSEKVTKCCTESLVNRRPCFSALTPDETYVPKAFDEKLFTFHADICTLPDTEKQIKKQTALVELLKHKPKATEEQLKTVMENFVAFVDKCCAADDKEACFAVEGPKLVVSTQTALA

SMILES	Activity [1]	Kd [2] [nM]	Activity [3]	Activity [4]	Activity [5]	Activity [6]
COC(=O)[C@]1(C)CCC[C@@]2(C)[C@H]1[C@@H](O)C[C@@](C)(O)[C@@H]2CC/C(C)=C/[C@H](O)[C@H]1OC(=O)C=C1C	inactive	6200	inactive	inactive	Not Active	–
C=C1C[C@@H]2OC[C@]3(C)CCC[C@](C)([C@H]1CC/C(C)=C/C[C@H]1OC(=O)C=C1C)[C@@H]23	inactive	8700	inactive	inactive	Not Active	–
CC1=CC(=O)O/C1=C\C=C(/C)CC[C@@H]1[C@@]2(C)CCC[C@@]3(C)C(O)O[C@@H](C[C@@]1(C)O)[C@H]23 (stereo not given in full)	inactive	480	inactive	inactive	Not Active	–
C=C(CC[C@@H]1[C@@]2(C)CCC[C@@](C)(C=O)[C@@H]2[C@@H](O)C[C@@]1(C)O)[C@@H](O)[C@@H](O)C1OC(=O)C=C1C (stereo not given in full)	inactive	–	inactive	inactive	Not Active	–
CC1=CC(=O)O[C@@H]1C/C=C(\C)CC[C@@H]1[C@@]2(C)CCC[C@@](C)(C=O)[C@@H]2[C@@H](O)C[C@@]1(C)O	inactive	810	inactive	inactive	Not Active	–
CC1=CC(=O)O[C@@H]1[C@@H](O)/C=C(\C)CC[C@@H]1[C@@]2(C)CCC[C@]3(C)[C@@H]2[C@H](C[C@@]1(C)O)O[C@@H]3O	inactive	210000	inactive	inactive	Not Active	Active
C=C(CC[C@@H]1[C@@]2(C)CCC[C@@](C)(CO)[C@@H]2[C@@H](O)C[C@@]1(C)O)[C@@H](O)[C@@H](O)C1OC(=O)C=C1C (stereo in doubt; 23) [listing 1 of 2 here]	inactive	–	inactive	inactive	–	–
CCO[C@H]1O[C@H]2C[C@@](C)(O)[C@H](CC/C(C)=C/C[C@H]3OC(=O)C=C3C)[C@@]3(C)CCC[C@]1(C)[C@H]23	inactive	73	inactive	inactive	Not Active	–
CC1=CC(=O)O[C@@H]1[C@@H](O)/C=C(\C)CC[C@@H]1[C@@]2(C)CCC[C@@](C)(CO)[C@@H]2[C@@H](O)C[C@@]1(C)O	inactive	4700	inactive	inactive	Not Active	–
CC1=CC(=O)O/C1=C\C=C(/C)CC[C@@H]1[C@@]2(C)CCC[C@@]3(C)C(=O)O[C@@H](C[C@@]1(C)O)[C@H]23	inactive	150	inactive	inactive	Not Active	–
CC1=CC(=O)O[C@@H]1[C@@H](O)/C=C(\C)CC[C@@H]1[C@@]2(C)CCC[C@@](C)(C=O)[C@@H]2[C@@H](O)C[C@@]1(C)O	inactive	3000	inactive	inactive	Not Active	–
CC1=CC(=O)O/C1=C\C=C(/C)CC[C@@H]1[C@@]2(C)CCC[C@@](C)(C=O)[C@@H]2[C@@H](O)C[C@@]1(C)O	inactive	200	inactive	inactive	Not Active	–
CC1=CC(=O)O[C@@H]1[C@@H](O)/C=C(\C)CC[C@@H]1[C@@]2(C)CCCC(C)(C)[C@@H]2[C@@H](O)C[C@@]1(C)O	inactive	–	inactive	inactive	Not Active	–
CC1=CC(=O)OC1C/C=C(\C)CC[C@@H]1[C@@]2(C)CCC[C@@](C)(C(=O)O)[C@@H]2[C@@H](O)C[C@@]1(C)O (stereo not given in full)	inactive	7	inactive	inactive	Not Active	–
C=C1C[C@H](O)[C@@H]2[C@](C)(CCC[C@@]2(C)C=O)[C@H]1CC/C(C)=C/[C@H](O)[C@H]1OC(=O)C=C1C	inactive	3300	inactive	inactive	Not Active	–
CC1=CC(=O)O[C@@H]1[C@@H](O)/C=C(\C)CC[C@@H]1[C@@]2(C)CCC[C@@]3(C)C(=O)O[C@@H](C[C@@]1(C)O)[C@H]23	inactive	–	inactive	inactive	Not Active	Active
C=C(CC[C@@H]1[C@@]2(C)CCC[C@@](C)(CO)[C@@H]2[C@@H](O)C[C@@]1(C)O)[C@@H](O)[C@@H](O)C1OC(=O)C=C1C (stereo in doubt; 23) [listing 2 of 2 here]	–	–	–	–	Not Active	–
C=C(CC[C@@H]1[C@@]2(C)CCC[C@@](C)(CO)[C@@H]2[C@@H](O)C[C@@]1(C)O)[C@@H](O)[C@@H](O)C1OC(=O)C=C1C (stereo in doubt; 22)	inactive	–	inactive	inactive	–	–
CC1=CC(=O)O/C1=C\C=C(/C)CC[C@@H]1[C@@]2(C)CCC[C@@](C)(CO)[C@@H]2[C@@H](O)C[C@@]1(C)O	inactive	110	inactive	inactive	Not Active	–
CCO[C@H]1O[C@H]2C[C@@](C)(O)[C@H](CC/C(C)=C/[C@H](O)[C@H]3OC(=O)C=C3C)[C@@]3(C)CCC[C@]1(C)[C@H]23	inactive	960	inactive	inactive	Not Active	–
CC1=CC(=O)O[C@@H]1[C@@H](O)/C=C(\C)CC[C@@H]1[C@@]2(C)CCC[C@@](C)(C(=O)O)[C@@H]2[C@@H](O)C[C@@]1(C)O	inactive	3000	inactive	inactive	Not Active	–
C=C1C[C@H](O)[C@H]2[C@](C)(CO)CCC[C@]2(C)[C@H]1CC/C(C)=C/[C@H](O)[C@H]1OC(=O)C=C1C	inactive	2000	inactive	inactive	Not Active	–
CC1=CC(=O)O/C1=C\C=C(/C)CC[C@@H]1[C@@]2(C)CCC[C@@](C)(C(=O)O)[C@@H]2[C@@H](O)C[C@@]1(C)O	inactive	93	inactive	inactive	Not Active	–
CC1=CC(=O)O[C@@H]1C/C=C(\C)CC[C@@H]1[C@@]2(C)CCC[C@@](C)(CO)[C@@H]2[C@@H](O)C[C@@]1(C)O	inactive	72	inactive	inactive	Not Active	–
CC1=CC(=O)O[C@@H]1[C@@H](O)/C=C(\C)CC[C@@H]1[C@@]2(C)CCC[C@@]3(C)CO[C@@H](C[C@@]1(C)O)[C@@H]32	inactive	–	inactive	inactive	Not Active	–
